Active and inactive are the calls of the source. The calls are words filed in the database; no cut-off is given here.
Columns and labels:
RAW264.7 [1] = experiment: Antiinflammatory activity in mouse RAW264.7 cells assessed as reduction in LPS-induced TNF-alpha production at 1 pM to 100 nM incubated for 2 hrs prior to LPS challenge measured after 8 hrs by ELISA; assay type: functional, cell-based
Outline: (§1)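 RAW 264.7 macrophages were plated at 1×10^5 per well, grown overnight and washed with PBS. Compounds in water (final 1 pM-100 nM, medium with 2% FCS) were added 2 h at 37 °C before E. coli 0111:B4 LPS, 2.5 µg/mL. TNF-α was sampled at 8 h; IL-6 and nitrite (Griess) at 24 h. ELISA was used for cytokines. Values are % of the LPS + medium value in each experiment. Budesonide was the reference. 2-3 experiments, 6 wells per concentration.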

RAW264.7 [2] = experiment: Cytoprotective activity against H2O2-induced oxidative stress in mouse RAW264.7 cells assessed as cell viability at 100 nM incubated for 2 hrs prior to H2O2 addition measured after 24 hrs by MTT assay (reference value: 68 to 72.8%); assay type: functional; details: read-out: Activity
RAW264.7 [3] = experiment: Antiinflammatory activity in mouse RAW264.7 cells assessed as reduction in LPS-induced nitric oxide production at 1 pM to 100 nM incubated for 2 hrs prior to LPS challenge measured after 24 hrs by Griess assay; assay type: functional, cell-based; outline: as §1
RAW264.7 [4] = experiment: Antiinflammatory activity in mouse RAW264.7 cells assessed as reduction in LPS-induced IL6 production at 1 pM to 100 nM incubated for 2 hrs prior to LPS challenge measured after 24 hrs by ELISA; assay type: functional, cell-based; outline: as §1
RAW264.7 [5] = experiment: Cytoprotective activity against H2O2-induced oxidative stress in mouse RAW264.7 cells assessed as cell viability at 10 nM incubated for 2 hrs prior to H2O2 addition measured after 24 hrs by MTT assay (reference value: 68 to 72.8%); assay type: functional; details: read-out: Activity
RAW264.7 [6] = experiment: Antiinflammatory activity in mouse RAW264.7 cells assessed as reduction in LPS-induced IL-6 production at 100 pM to 100 nM incubated for 2 hrs prior to LPS challenge measured after 24 hrs by ELISA; assay type: functional, cell-based; outline: as §1
RAW264.7 [7] = experiment: Antiinflammatory activity in mouse RAW264.7 cells assessed as reduction in LPS-induced TNF-alpha production at 100 pM to 100 nM incubated for 2 hrs prior to LPS challenge measured after 8 hrs by ELISA; assay type: functional, cell-based; outline: as §1
RAW264.7 [8] = experiment: Cytoprotective activity against H2O2-induced oxidative stress in mouse RAW264.7 cells assessed as decrease in caspase-3 activity at 1 pM incubated for 4 hrs prior to H2O2 addition measured after 90 mins by caspase-GloR reagent-based luminescence assay relative to control; assay type: functional
Outline: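 RAW 264.7 macrophages were pretreated with compound (1 pM or 1 nM) 4 h before H2O2 100 µM. Medium was replaced with fresh DMEM after 90 min and plates were incubated overnight. Caspase-Glo 3/7 reagent was added and luminescence read after 30 min at room temperature. Mean ± SD, 4-6 replicates.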

RAW264.7 [9] = experiment: Antiinflammatory activity in mouse RAW264.7 cells assessed as reduction in LPS-induced IL-6 production at 1 nM incubated for 2 hrs prior to LPS challenge measured after 24 hrs by ELISA; assay type: functional; design: scale not given: the % may be the effect or the level left; outline: as §1
RAW264.7 [10] = experiment: Antiinflammatory activity in mouse RAW264.7 cells assessed as reduction in LPS-induced TNF-alpha production at 1 nM incubated for 2 hrs prior to LPS challenge measured after 8 hrs by ELISA; assay type: functional; design: scale not given: the % may be the effect or the level left; outline: as §1
RAW264.7 [11] = experiment: Antiinflammatory activity in mouse RAW264.7 cells assessed as reduction in LPS-induced nitric oxide production at 1 nM incubated for 2 hrs prior to LPS challenge measured after 24 hrs by Griess assay; assay type: functional; design: scale not given: the % may be the effect or the level left; outline: as §1
RAW264.7 [12] = experiment: Cytoprotective activity against H2O2-induced oxidative stress in mouse RAW264.7 cells assessed as decrease in LDH release at 1 pM incubated for 2 hrs prior to H2O2 addition by colorimetric assay relative to control; design: scale not given: the % may be the effect or the level left
[13] = Cytotoxicity against mouse RAW264.7 cells assessed as cell viability at 10^-10 M after 24 hrs by MTT assay relative to control; assay type: cell-based; details: read-out: Activity
Outline: (§2)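 RAW 264.7 cells, seeded at 1×10^4 cells/mL and incubated 24 h, were exposed to compound from 1 pM to 100 nM. Viability was read by MTT (final 0.5 mg/mL, 1 h at 37 °C), with formazan dissolved in DMSO and OD at 570 nm. Results are compared with medium-only cells.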

[14] = Cytotoxicity against mouse RAW264.7 cells assessed as cell viability at 10^-12 M after 24 hrs by MTT assay relative to control; assay type: cell-based; details: read-out: Activity; outline: as §2
[15] = Cytotoxicity against mouse RAW264.7 cells assessed as cell viability at 10^-8 M after 24 hrs by MTT assay relative to control; assay type: cell-based; details: read-out: Activity; outline: as §2
[16] = Cytotoxicity against mouse RAW264.7 cells assessed as cell viability at 10^-7 M after 24 hrs by MTT assay relative to control; assay type: cell-based; details: read-out: Activity; outline: as §2
[17] = Cytotoxicity against mouse RAW264.7 cells assessed as cell viability at 10^-11 M after 24 hrs by MTT assay relative to control; assay type: cell-based; details: read-out: Activity; outline: as §2
[18] = Cytotoxicity against mouse RAW264.7 cells assessed as cell viability at 10^-9 M after 24 hrs by MTT assay relative to control; assay type: cell-based; details: read-out: Activity; outline: as §2
RAW264.7 [19] = experiment: Cytoprotective activity against H2O2-induced oxidative stress in mouse RAW264.7 cells assessed as decrease in LDH release at 1 pM incubated for 2 hrs prior to H2O2 addition by colorimetric assay relative to control; assay type: functional; design: scale not given: the % may be the effect or the level left
Outline: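 RAW 264.7 cells were seeded and pretreated with compound before H2O2 100 µM, in serum-free medium. Collected medium was centrifuged and incubated with reaction mix 30 min at room temperature. LDH was measured as NADH formation by colorimetric read at 490 nm. n = 8-10 replicates per concentration.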

In the case of `COc1ccc2c(c1)CCN2CCC(=O)O`, the Activity (RAW264.7 [1]) is reported as “inactive”, the viability at 0.1 µM (RAW264.7 [2]) is reported as 87.1% and the Activity (RAW264.7 [3]) is reported as “inactive”. The Activity (RAW264.7 [4]) was “inactive”.

In the case of `c1ccc2c(c1)CCN2` [INDOLINE], the viability at 0.01 µM (RAW264.7 [5]) is reported as 90.4%.

For `CC(C)NCCCN1CCc2cccc(O)c21.Cc1ccc(S(C)(=O)=O)cc1.Cc1ccc(S(C)(=O)=O)cc1`, the Activity (RAW264.7 [6]) was “inactive” and the Activity (RAW264.7 [7]) was “inactive”.

With `Cc1ccc(S(C)(=O)=O)cc1.Cc1ccc(S(C)(=O)=O)cc1.NCCCN1CCc2cccc(OCc3ccccc3)c21` the Activity (RAW264.7 [8]) was “inactive”, the Activity (RAW264.7 [1]) was “Dose-dependent effect” and the viability at 0.1 µM (RAW264.7 [2]) was 79.3%. The Activity (RAW264.7 [3]) was “Dose-dependent effect”.

With `CC(C)NC(=O)CCN1CCc2ccc(F)cc21` the Activity (RAW264.7 [1]) was “inactive”, the viability at 0.1 µM (RAW264.7 [2]) was 86.9% and the Activity (RAW264.7 [3]) was “inactive”. The Activity (RAW264.7 [4]) was “inactive”.

With `COc1ccc2c(c1)CCN2CCCNC(C)C.Cl.Cl` the Activity (RAW264.7 [1]) was “Dose-dependent effect”, the viability at 0.01 µM (RAW264.7 [5]) was 87.1% and the Activity (RAW264.7 [9]) was 50%. For the same compound, the Activity (RAW264.7 [3]) was “Dose-dependent effect”, the Activity (RAW264.7 [10]) was 50% and the Activity (RAW264.7 [11]) was 50%.

In the case of `Cl.OCCCN1CCc2ccccc21`, the Activity (RAW264.7 [6]) is reported as “Active”, the Activity (RAW264.7 [12]) is reported as 16% and the viability at 0.1 µM (RAW264.7 [2]) is reported as 89.8%. It also gave a viability at 24 h, 0.0001 µM [13] of 91.6%, a viability at 24 h, 1e-06 µM [14] of 89.5% and a viability at 24 h, 0.01 µM [15] of 92.3%. The Activity (RAW264.7 [7]) was “Active”, the viability at 24 h, 0.1 µM [16] was 94.4% and the viability at 24 h, 1e-05 µM [17] was 89.9%. It also gave a viability at 24 h, 0.001 µM [18] of 95.1% and an Activity (RAW264.7 [19]) of 16%.

— ChEMBL document CHEMBL4177768, “Synthesis and Biological Evaluation of Derivatives of Indoline as Highly Potent Antioxidant and Anti-inflammatory Agents” (J Med Chem, 2018)
